# Assay results collected from several papers.
# Lines come from different studies, so protocols differ.
Structure (SMILES),tested on,assay,test system,setting,measurement,value
N.N.[Cl][Pt][Cl],CA46,"cell growth or viability, ATP luminescence",,"10 µM, 72 h",inhibition,95%
c1ccc([Se][Au]=[c]2n(C3CCCCC3)ccn2C2CCCCC2)cc1,HT-29,"cell growth or viability, crystal violet",,,IC50,1.1 µM
Clc1nc[n]([Au][PH](c2ccccc2)(c2ccccc2)c2ccccc2)c1Cl,IMR-90,"cell growth or viability, MTT",,48 h,IC50,54.9 µM
C[C@H]1COc2c(N3CCN(C)CC3)c(F)cc3c(=O)c(C(=O)O)cn1c23,Klebsiella pneumoniae,microbial growth,ATCCBAA1705,drug-resistant strain,MIC,> 8 mg/L
N#Cc1nc[n]([Au][PH](c2ccccc2)(c2ccccc2)c2ccccc2)c1C#N,IMR-90,"cell growth or viability, MTT",,48 h,IC50,64 µM
NCC[C@H](O)C(=O)N[C@@H]1C[C@H](N)[C@@H](O[C@H]2O[C@H](CN)[C@@H](O)[C@H](O)[C@H]2O)[C@H](O)[C@H]1O[C@H]1O[C@H](CO)[C@@H](O)[C@H](N)[C@H]1O,Mycobacterium tuberculosis variant bovis BCG,microbial growth,BCG,,MIC50,0.32 mg/L
[H]/N=C(/N)N[C@H]1[C@H](O)[C@@H](O)[C@H](O[C@@H]2O[C@@H](C)[C@](O)(C=O)[C@H]2O[C@@H]2O[C@@H](CO)[C@H](O)[C@@H](O)[C@@H]2NC)[C@@H](N/C(N)=N\[H])[C@@H]1O,Klebsiella pneumoniae,"microbial growth, broth dilution",ATCC43816,,MIC,2 mg/L
NNC(=O)c1ccncc1,Mycobacterium tuberculosis variant bovis BCG,microbial growth,BCG,,MIC90,0.24 mg/L
C[C@@H](O)[C@H]1C(=O)N2C(C(=O)O)=C(S[C@@H]3CN[C@H](C(=O)N(C)C)C3)[C@H](C)[C@H]12,Klebsiella pneumoniae,microbial growth,ATCCBAA1705,drug-resistant strain,MIC,> 8 mg/L
